Measured values taken from ChEMBL document CHEMBL2429861, “Chemopreventive and antioxidant activity of 6-substituted imidazo[2,1-b]thiazoles” (Eur J Med Chem, 2013).

Experiments:
Liver microsomes [1] = assay: Drug metabolism in human liver microsomes assessed as monooxygenated metabolite after 1.9 mins by UHPLC-MS/MS analysis; format: ADME, Microsome; conditions: 114 s
Summary of the method: (§1)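 Microsomal incubations as for stability (1 mg/mL human liver microsomes, NADPH, 37 °C). Metabolites analysed by UHPLC-MS/MS with a 4.5 min gradient at 0.2 mL/min, recording product ion scans over m/z 100–300.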

[2] = Half life in human liver microsomes at 1 uM after 1 to 60 mins by UHPLC-MS/MS analysis; format: ADME, Microsome
Aromatase [3] = molecular target: T1, Aromatase (Homo sapiens, UniProt P11511); assay: Inhibition of aromatase (unknown origin) using dibenzylfluorscein as substrate incubated with NADP+ for 10 mins prior to substrate addition measured after 30 mins by fluorescence assay
T1 sequence (P11511 whole entry): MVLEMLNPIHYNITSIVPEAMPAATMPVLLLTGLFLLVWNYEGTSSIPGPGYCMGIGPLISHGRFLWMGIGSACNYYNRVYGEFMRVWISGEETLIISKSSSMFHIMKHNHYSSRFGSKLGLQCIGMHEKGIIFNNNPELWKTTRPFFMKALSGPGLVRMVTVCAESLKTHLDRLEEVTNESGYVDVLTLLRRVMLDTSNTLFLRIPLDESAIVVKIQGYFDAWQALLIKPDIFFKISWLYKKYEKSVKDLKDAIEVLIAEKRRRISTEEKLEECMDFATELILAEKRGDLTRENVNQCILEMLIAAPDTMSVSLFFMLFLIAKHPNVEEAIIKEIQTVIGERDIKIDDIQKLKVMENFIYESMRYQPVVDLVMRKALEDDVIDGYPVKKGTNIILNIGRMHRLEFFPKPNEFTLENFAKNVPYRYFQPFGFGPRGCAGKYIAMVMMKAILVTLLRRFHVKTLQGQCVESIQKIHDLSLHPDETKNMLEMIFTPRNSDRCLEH

Aromatase [4] = molecular target: T1, Aromatase; assay: Inhibition of aromatase (unknown origin) using dibenzylfluorscein as substrate incubated with NADP+ for 10 mins prior to substrate addition at 50 uM measured after 30 mins by fluorescence assay; conditions: 0.5 h
Summary of the method: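 Compounds preincubated 10 min at 37 °C with an NADPH-regenerating system (2.6 mM NADP+, 7.6 mM glucose 6-phosphate, 0.8 U/mL G6PDH, 13.9 mM MgCl2, 1 mg/mL albumin; 50 mM K phosphate, pH 7.4). CYP19 enzyme with […] was added for 30 min at 37 °C. The reaction was stopped with 2 N NaOH and held 24 h at 37 °C, then fluorescence read at ex 485/em 530 nm.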

[5] = molecular target: NAD(P)H dehydrogenase [quinone] 1 (Mus musculus) (UniProt Q64669); assay: Induction of quinone reductase-1 activity in mouse Hepa-1c1c7 cells expressing TAOc1BPrcI mutant assessed as induction ratio at 50 uM by MTT assay relative to DMSO control; format: cell-based
[6] = molecular target: NAD(P)H dehydrogenase [quinone] 1 (Mus musculus) (UniProt Q64669); assay: Induction of quinone reductase-1 activity in mouse Hepa-1c1c7 cells expressing BPrc1 mutant assessed as induction ratio at 50 uM by MTT assay relative to DMSO control; format: cell-based
[7] = molecular target: NAD(P)H dehydrogenase [quinone] 1 (Mus musculus) (UniProt Q64669); assay: Induction of quinone reductase-1 activity in mouse Hepa-1c1c7 cells assessed as concentration required to double induction activity by MTT assay; format: cell-based
Summary of the method: (§2)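 Hepa 1c1c7 murine hepatoma cells incubated with compounds at […]. Cells were permeabilized with digitonin and QR1 activity measured by MTT reduction to formazan at 595 nm, with a parallel crystal violet protein assay. IR is specific activity versus DMSO control; CD is the concentration doubling activity, determined only where IR >2. Two independent experiments in triplicate.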

[8] = molecular target: NAD(P)H dehydrogenase [quinone] 1 (Mus musculus) (UniProt Q64669); assay: Induction of quinone reductase-1 activity in mouse Hepa-1c1c7 cells assessed as induction ratio at 50 uM by MTT assay relative to DMSO-treated control; format: cell-based; summary of the method: as §2
[9] = molecular target: T2, Nitric oxide synthase, inducible (Mus musculus) (UniProt P29477); assay: (§3) Inhibition of iNOS-mediated NO production in mouse RAW264.7 cells by Griess assay; format: cell-based
T2 sequence (whole entry): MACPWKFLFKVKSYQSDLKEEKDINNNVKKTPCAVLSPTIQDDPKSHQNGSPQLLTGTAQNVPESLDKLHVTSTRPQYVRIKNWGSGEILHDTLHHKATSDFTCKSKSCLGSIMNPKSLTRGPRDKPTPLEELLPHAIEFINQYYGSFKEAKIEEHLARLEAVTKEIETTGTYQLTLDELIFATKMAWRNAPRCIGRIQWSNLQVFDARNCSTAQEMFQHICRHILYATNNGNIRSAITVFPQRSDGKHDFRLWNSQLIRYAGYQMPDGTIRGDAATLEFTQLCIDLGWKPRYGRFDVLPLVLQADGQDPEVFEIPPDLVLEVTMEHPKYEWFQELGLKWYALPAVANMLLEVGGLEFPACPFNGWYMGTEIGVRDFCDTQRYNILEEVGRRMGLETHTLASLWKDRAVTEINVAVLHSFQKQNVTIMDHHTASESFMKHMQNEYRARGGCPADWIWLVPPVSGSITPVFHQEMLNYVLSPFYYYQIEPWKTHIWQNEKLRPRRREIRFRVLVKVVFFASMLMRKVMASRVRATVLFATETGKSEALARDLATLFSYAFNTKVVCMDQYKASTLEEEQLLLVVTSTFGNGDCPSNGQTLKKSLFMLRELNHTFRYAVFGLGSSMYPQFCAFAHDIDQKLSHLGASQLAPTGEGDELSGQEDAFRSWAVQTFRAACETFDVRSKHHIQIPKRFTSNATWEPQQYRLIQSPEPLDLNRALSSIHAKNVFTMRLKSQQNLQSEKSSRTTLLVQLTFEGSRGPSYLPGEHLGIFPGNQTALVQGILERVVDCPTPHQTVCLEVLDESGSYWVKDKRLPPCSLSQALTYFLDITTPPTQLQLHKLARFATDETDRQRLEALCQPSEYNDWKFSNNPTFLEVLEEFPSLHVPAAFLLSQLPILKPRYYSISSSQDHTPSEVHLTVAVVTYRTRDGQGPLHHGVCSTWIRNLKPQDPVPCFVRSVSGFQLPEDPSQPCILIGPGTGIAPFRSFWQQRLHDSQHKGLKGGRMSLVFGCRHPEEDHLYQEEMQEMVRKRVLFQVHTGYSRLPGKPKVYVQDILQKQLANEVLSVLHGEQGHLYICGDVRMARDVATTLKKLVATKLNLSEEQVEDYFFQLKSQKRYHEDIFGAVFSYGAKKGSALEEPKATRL
Summary of the method: (§4)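 RAW 264.7 cells, 1×10^5 per well, held 24 h at 37 °C under 5% CO2. Nitrite in the medium was measured with Griess reagent (sulfanilamide/N-(1-naphthyl)ethylenediamine in H3PO4) at 540 nm against a sodium nitrite standard curve.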

[10] = molecular target: T3, Nitric oxide synthase, inducible (Mus musculus, UniProt P29477); assay: as §3; format: cell-based; summary of the method: as §4
T3 sequence (P29477 whole entry): T2 sequence (whole entry)

[11] = Cytotoxicity against mouse RAW264.7 cells assessed as cell survival at 50 uM after 15 mins by SRB assay; format: cell-based; conditions: read-out: Survival
Summary of the method: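 RAW 264.7 cells were seeded at 1×10^5 per well and held 24 h at 37 °C in 5% CO2. They were then pretreated 15 min with serially diluted compound, followed by LPS (or no LPS) for a further 20 h. Medium was taken for the Griess assay, and cells were fixed with 10% TCA and stained with 0.4% SRB in 1% acetic acid. Bound dye was dissolved in 10 mM Tris and read at 515 nm. Survival is relative to LPS-treated control; two experiments in duplicate.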

[12] = molecular target: T2, Nitric oxide synthase, inducible (Mus musculus); assay: Inhibition of iNOS-mediated NO production in mouse RAW264.7 cells at 50 uM by Griess assay; format: cell-based
HEK293 [13] = assay: Cytotoxicity against human HEK293 cells assessed as reduction in cell survival; format: cell-based
Summary of the method: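 Same 293/NFkB-Luc cells under the NFkB assay conditions; cytotoxic IC50 taken as the concentration giving 50% cell survival.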

[14] = Inhibition of TNFalpha-induced nuclear factor-kappa-B activation in human HEK293 cells at by luciferase reporter gene assay; format: cell-based
Summary of the method: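 Stably transfected 293/NFkB-Luc cells seeded at 20 × 10^3 per well in DMEM with 10% FBS, penicillin/streptomycin and 2 mM L-glutamine for 48 h. Medium was then replaced and cells were given compounds in DMSO plus TNF-α 2 ng/mL (0.14 nM) for 6 h. Cells were lysed and luciferase luminescence read; IC50 is the concentration halving TNF-α-activated activity; […]. Mean ± SD of two experiments in duplicate.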

[15] = Cytotoxicity against human HEK293 cells assessed as cell survival at 50 uM; format: cell-based; conditions: read-out: Survival
HEK293 [16] = assay: Inhibition of TNFalpha-induced nuclear factor-kappa-B activation in human HEK293 cells at 50 uM by luciferase reporter gene assay; format: cell-based
[17] = test system: Radical scavenging activity; assay: Antioxidant activity in non-aqueous medium assessed as trolox equivalents of DPPH radical scavenging activity by spectrophotometry; format: functional
Summary of the method: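 DPPH radical decolorization by hydrogen-donating scavengers in MeOH or EtOH. Some values could not be determined where the compound's solution colour resembled the DPPH reagent, or where % inhibition versus concentration was not linear.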

[18] = Antioxidant activity assessed as trolox equivalents of ABTS radical scavenging activity at pH 7.4 by spectrophotometry; format: functional
Summary of the method: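 TEAC run at pH 7.4; activity reported as mM equivalents of Trolox.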

[19] = Relative antioxidant activity assessed as resorcinol equivalents of hydroperoxyl scavenging activity at acidic pH by BR oscillating reaction method; format: ADME
Summary of the method: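 Briggs–Rauscher oscillating reaction: hydrogen peroxide, acidic iodate, malonic acid and Mn(II) catalyst at about pH 2, with hydroperoxyl radicals as the key intermediates.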

RAW264.7 = assay: Cytotoxicity against mouse RAW264.7 cells assessed as cell survival after 20 hrs by SRB assay; conditions: for inhibition (INH): mouse, raw264.7, 20 h
Liver microsomes [20] = assay: Drug metabolism in human liver microsomes assessed as monooxygenated metabolite by UHPLC-MS/MS analysis; format: ADME, Microsome; summary of the method: as §1

Sequence of NAD(P)H dehydrogenase [quinone] 1 (Mus musculus) (Q64669 whole entry): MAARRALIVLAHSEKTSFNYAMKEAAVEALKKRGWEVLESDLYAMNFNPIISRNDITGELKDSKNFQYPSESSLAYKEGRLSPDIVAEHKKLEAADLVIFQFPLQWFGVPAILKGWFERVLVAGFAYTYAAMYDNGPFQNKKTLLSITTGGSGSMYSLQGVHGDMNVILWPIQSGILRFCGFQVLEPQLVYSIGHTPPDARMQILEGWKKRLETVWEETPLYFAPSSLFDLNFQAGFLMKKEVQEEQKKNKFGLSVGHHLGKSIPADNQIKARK

In the case of Oc1ccc(O)c(-c2cn3ccsc3n2)c1, the Drug metabolism (Liver microsomes [1]) is reported as “Active”, the half-life at 1 µM [2] is reported as 5.9 min and the IC50 (Aromatase [3]) is reported as 2.6 µM. It also gave an inhibition at 50 µM (Aromatase [4]) of 98.6%, a Ratio [5] of 0.3 and a Ratio [6] of 0.9. For the same compound, the CD [7] was 12.1 µM, the Ratio [8] was 3.8 and the inhibition [9] was “Dose-dependent effect”. It also gave an IC50 [10] of 6.4 µM, a viability at 0.25 h, 50 µM [11] of 48.2% and an inhibition [12] of 97.7%. For the same compound, the IC50 (HEK293 [13]) was 46.5 µM, the IC50 [14] was 2.24 µM and the viability at 50 µM [15] was 43.6%. The inhibition (HEK293 [16]) was 91%, the Activity [17] was 0.71 µM and the Activity [18] was 1.29 µM. For the same compound, the Activity [19] was 1.032 µM, the IC50 (RAW264.7; Mus musculus, RAW264.7, 20 h) was 11.6 µM and the “inhibition (INH)” value (RAW264.7) was “Dose-dependent effect”.

With O=c1c(-c2ccc(O)cc2)coc2c([C@@H]3O[C@H](CO)[C@@H](O)[C@H](O)[C@H]3O)c(O)ccc12 [PUERARIN] the Activity [19] was 0.192 µM.

Work on CC(C)NCC(O)COc1cccc2ccccc12 (stereo unspecified) [PROPRANOLOL] yielded a half-life at 1 µM [2] of 20.8 min.

Oc1cc(O)c2c(c1)O[C@@H](c1ccc(O)c(O)c1)[C@H](O)C2 [(-)-CATECHIN] showed an Activity [19] of 2.2 µM.

For Cc1cn2cc(-c3ccc(O)c(O)c3O)nc2s1, the Drug metabolism (Liver microsomes [20]) was “Active”, the half-life at 1 µM [2] was 11.2 min and the IC50 (Aromatase [3]) was 3.2 µM. For the same compound, the inhibition at 50 µM (Aromatase [4]) was 99.6%, the Ratio [5] was 0.2 and the Ratio [6] was 1.2. The CD [7] was 24.6 µM, the Ratio [8] was 2.03 and the inhibition [9] was “Dose-dependent effect”. The IC50 [10] was 6.8 µM, the viability at 0.25 h, 50 µM [11] was 52.3% and the inhibition [12] was 98.8%. The IC50 (HEK293 [13]) was 21.2 µM, the IC50 [14] was 0.53 µM and the viability at 50 µM [15] was 34.3%. For the same compound, the inhibition (HEK293 [16]) was 97.5%, the Activity [17] was 1.38 µM and the Activity [18] was 3.06 µM. For the same compound, the Activity [19] was 0.14 µM and the “inhibition (INH)” value (RAW264.7) was “Dose-dependent effect”.

In the case of O=c1c(O)c(-c2ccc(O)c(O)c2)oc2cc(O)cc(O)c12, the Activity [18] is reported as 3.1 µM.

Cc1ccc(S(=O)(=O)N[C@@H](Cc2ccccc2)C(=O)CCl)cc1 [TPCK] gave an IC50 [14] of 3.8 µM.
